From PMC6072051 (MedChemComm, 2017)

Experiments:
M. tuberculosis ICL1 [1] = molecular target: T1, M. tuberculosis ICL1 (Mycobacterium tuberculosis, UniProt P9WKK7); assay: 1H NMR ICL1 enzyme kinetics; type: biochemical; conditions: methylisocitrate as substrate, 190 nM ICL1, 5 mM MgCl2
T1 sequence (P9WKK7 1-428): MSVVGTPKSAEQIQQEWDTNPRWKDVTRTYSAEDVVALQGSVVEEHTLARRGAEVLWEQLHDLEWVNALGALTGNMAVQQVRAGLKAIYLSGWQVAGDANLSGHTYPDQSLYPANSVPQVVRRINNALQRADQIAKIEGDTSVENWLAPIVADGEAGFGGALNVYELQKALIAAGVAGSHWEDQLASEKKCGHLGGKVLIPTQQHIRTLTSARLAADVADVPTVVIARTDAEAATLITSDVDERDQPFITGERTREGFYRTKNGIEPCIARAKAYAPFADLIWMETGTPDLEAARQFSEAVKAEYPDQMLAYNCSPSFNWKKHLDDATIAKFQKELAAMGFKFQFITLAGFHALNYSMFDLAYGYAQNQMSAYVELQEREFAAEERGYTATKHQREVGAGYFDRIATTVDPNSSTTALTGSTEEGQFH

M. tuberculosis ICL1 [2] = molecular target: T1, M. tuberculosis ICL1; assay: 1H NMR assay of ICL1-catalysed turnover of DL-isocitrate; type: biochemical; conditions: for single concentration inhibition of ICL1: 100 μM inhibitor, 190 nM ICL1, 1 mM DL-isocitrate, 5 mM MgCl2
Outline: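 Recombinant ICL1 from E. coli BL21(DE3), purified by His-trap and gel filtration. Reactions in 50 mM Tris-D11 pH 7.5, 90% H2O/10% D2O at 300 K. 1H spectra with excitation-sculpting water suppression every ~1.3 min track the isocitrate decrease and the succinate singlet at 2.3 ppm. Initial rates from 15–20 min; inhibitors at varied concentrations; triplicates; IC50 by 3-parameter sigmoid fit.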

ICL1 = conditions: DL-isocitrate as substrate, LDH assay; cited from earlier work

SMILES	IC50 (M. tuberculosis ICL1 [2])	single concentration inhibition of ICL1 (M. tuberculosis ICL1 [2])	other results
C[C@](CC(=O)O)(C(=O)O)[C@H](O)C(=O)O [methylisocitrate]	–	–	substrate concentration above which substrate inhibition was observed (M. tuberculosis ICL1 [1]): exceeded 1 mM
CCOC(=O)c1ccc(CC(=O)c2oc3cc(O)ccc3c2C)o1 [Compound 29]	> 100 µM	significantly inhibited ICL1	–
O=C(O)CC(C(=O)O)C(O)C(=O)O (racemic) [DL-isocitrate, DL-Isocitrate]	–	–	Km (ICL1): 190 µM; kcat (ICL1): 5.24 s^–1
CCOC(=O)c1cc2cc(CC(=O)c3ccc(O)cc3O)ccc2o1 [Compound 38]	> 100 µM	significantly inhibited ICL1	–
COC(=O)C=CC(=O)c1ccc(OC)cc1 [Methyl-4-(4-methoxyphenyl)-4-oxobut-2-enoate, reference compound]	–	weakest of the four tested	–
O=C(O)CC[N+](=O)[O-] [3-Nitropropionate, reference compound]	–	most potent inhibitor	–
